Active and inactive are the calls of the source. The calls are words filed in the database; no cut-off is given here.
Legend:
[1] = biological target: ATP-dependent translocase ABCB1 (Homo sapiens, UniProt P08183); assay: Inhibition of P-glycoprotein-mediated rhodamine 123 uptake expressed in multidrug-resistant human K562/A02 cells assessed as fluorescence activity ratio at 10 uM after 72 hrs by flow cytometry relative to untreated control; type: cell-based; details: k562/a02, 72 h
Outline: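 Rh123 accumulation in P-gp-overexpressing K562/A02 cells with compound at 10 µM. FAR is the ratio of mean Rh123 fluorescence intensity in treated versus untreated cells. VRP served as positive control.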

K562 [2] = assay: Antiproliferative activity against human K562 cells after 72 hrs by MTS assay; type: functional, cell-based; details: K562, 72 h
Outline: (§1)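 Growth inhibition of parental K562 and drug-resistant K562/A02 leukemia cells, measured by MTS after 72 h exposure. IC50 is the concentration giving a 50% drop in cell growth. Values are means of three experiments. ADR served as positive control.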

[3] = Antiproliferative activity against multidrug-resistant human K562/A02 cells overexpressing p-glycoprotein after 72 hrs by MTS assay; type: functional, cell-based; details: K562/A02, 72 h; outline: as §1
K562/A02 [4] = assay: Survival of human K562/A02 cells in presence of adriamycin at 10 uM after 72 hrs by MTS assay
K562 [5] = assay: Potentiation of adriamycin-induced cytotoxicity in human K562 cells after 72 hrs by MTS assay; type: functional, cell-based
Outline: (§2)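 Chemosensitization was tested by co-treating K562/A02 cells with 2 µM ADR or K562 cells with 0.04 µM ADR, plus compound at 2.5, 5 or 10 µM, for 72 h. Survival was read by MTS and compared with ADR alone. VRP served as positive control.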

K562/A02 [6] = assay: Survival of human K562/A02 cells in presence of adriamycin at 2.5 uM after 72 hrs by MTS assay
K562/A02 [7] = assay: Inhibition of Pgp-mediated adriamycin efflux in multidrug-resistance human K562/A02 cells assessed as increase in intracellular accumulation of adriamycin after 60 mins by FACS flow cytometry; type: cell-based
Outline: (§3)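 K562/A02 cells were incubated with 0.5 µM Rh123 or 0.5 µM ADR, with or without 0.33, 3.3 or 10 µM compound, at 37 °C for 30 min. K562 cells received dye only. Cells were washed twice in PBS, resuspended in medium and left 60 min at 37 °C for efflux. Read-out was fluorescence microscopy or flow cytometry (ex/em 488/520 nm Rh123; 488/570 nm ADR). Vehicle was 0.1% DMSO.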

K562/A02 [8] = assay: Survival of human K562/A02 cells in presence of adriamycin at 5 uM after 72 hrs by MTS assay
K562/A02 [9] = assay: Inhibition of Pgp-mediated rhodamine-123 efflux in multidrug-resistance human K562/A02 cells assessed as increase in intracellular accumulation of rhodamine-123 after 60 mins by fluorescence microscopic analysis; type: cell-based; outline: as §3
K562/A02 [10] = assay: Inhibition of Pgp-mediated multidrug-resistance in human K562/A02 cells assessed as potentiation of adriamycin-induced cytotoxicity after 72 hrs by MTS assay; type: cell-based; outline: as §2

ATP-dependent translocase ABCB1, sequence (P08183 whole entry): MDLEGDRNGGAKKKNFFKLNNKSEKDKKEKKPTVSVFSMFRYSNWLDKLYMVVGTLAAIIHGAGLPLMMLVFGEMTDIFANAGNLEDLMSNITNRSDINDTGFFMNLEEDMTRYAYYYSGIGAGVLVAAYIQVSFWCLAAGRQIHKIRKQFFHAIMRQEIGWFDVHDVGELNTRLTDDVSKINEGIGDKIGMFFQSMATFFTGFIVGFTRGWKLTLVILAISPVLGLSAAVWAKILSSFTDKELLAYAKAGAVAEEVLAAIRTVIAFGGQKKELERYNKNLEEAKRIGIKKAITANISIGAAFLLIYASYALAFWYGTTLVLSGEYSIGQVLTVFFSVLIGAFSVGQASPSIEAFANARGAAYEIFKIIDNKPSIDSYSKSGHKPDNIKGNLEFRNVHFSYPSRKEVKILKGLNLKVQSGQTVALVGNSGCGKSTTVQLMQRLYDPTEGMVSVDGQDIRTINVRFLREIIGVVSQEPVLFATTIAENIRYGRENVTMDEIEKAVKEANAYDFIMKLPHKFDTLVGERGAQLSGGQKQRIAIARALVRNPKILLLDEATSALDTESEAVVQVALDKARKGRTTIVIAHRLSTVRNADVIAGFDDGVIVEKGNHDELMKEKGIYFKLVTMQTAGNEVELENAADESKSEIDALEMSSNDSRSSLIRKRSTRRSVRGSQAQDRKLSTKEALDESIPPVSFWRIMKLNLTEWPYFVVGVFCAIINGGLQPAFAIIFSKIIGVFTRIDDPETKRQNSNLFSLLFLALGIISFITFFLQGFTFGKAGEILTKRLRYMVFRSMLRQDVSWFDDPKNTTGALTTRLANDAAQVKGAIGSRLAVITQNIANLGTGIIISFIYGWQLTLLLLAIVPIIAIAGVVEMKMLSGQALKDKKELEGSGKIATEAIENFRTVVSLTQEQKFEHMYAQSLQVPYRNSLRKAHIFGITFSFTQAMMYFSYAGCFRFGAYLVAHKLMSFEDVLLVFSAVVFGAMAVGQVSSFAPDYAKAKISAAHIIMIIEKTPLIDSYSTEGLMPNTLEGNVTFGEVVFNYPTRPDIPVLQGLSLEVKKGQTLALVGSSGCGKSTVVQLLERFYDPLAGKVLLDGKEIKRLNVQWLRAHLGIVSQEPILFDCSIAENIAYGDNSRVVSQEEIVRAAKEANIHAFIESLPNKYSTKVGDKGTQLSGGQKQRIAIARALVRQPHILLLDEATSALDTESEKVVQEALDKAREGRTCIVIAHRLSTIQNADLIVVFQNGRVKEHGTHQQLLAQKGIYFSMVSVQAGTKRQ

| SMILES | Ratio [1] | IC50 (K562 [2]) [µM] | IC50 [3] [µM] | survival rate (K562/A02 [4]) [%] | Activity (K562 [5]) | survival rate (K562/A02 [6]) [%] | inhibition (K562/A02 [7]) | survival rate (K562/A02 [8]) [%] | inhibition (K562/A02 [9]) | inhibition (K562/A02 [10]) |
| --- | --- | --- | --- | --- | --- | --- | --- | --- | --- | --- |
| COc1cc2c(c3c1OCO3)-c1c(cc(OC)c3c1OCO3)C(=O)N(CCN1CCN(C)CC1)C2 | 1.03 | > 100 | > 100 | – | – | – | – | – | – | – |
| COc1cc2c(c3c1OCO3)-c1c(cc(OC)c3c1OCO3)C(=O)N(CCN(C)C)C2 | 1.44 | > 100 | > 100 | – | – | – | – | – | – | – |
| CCCN(CCC)CCN1Cc2cc(OC)c3c(c2-c2c(cc(OC)c4c2OCO4)C1=O)OCO3 | 2.84 | > 100 | > 100 | – | – | – | – | – | – | – |
| COc1ccc(CCN(C)CCCC(C#N)(c2ccc(OC)c(OC)c2)C(C)C)cc1OC (configuration not stated) [VERAPAMIL] | 4.16 | – | – | – | – | – | – | – | – | – |
| COc1cc2c(c3c1OCO3)-c1c(cc(OC)c3c1OCO3)C(=O)N(CCN1CCOCC1)C2 | 3.23 | > 100 | > 100 | – | – | – | – | – | – | – |
| COc1cc2c(c3c1OCO3)-c1c(cc(OC)c3c1OCO3)C(=O)N(CCN1CCCC1)C2 | 1.65 | > 100 | > 100 | – | – | – | – | – | – | – |
| COc1cc2c(c3c1OCO3)-c1c(cc(OC)c3c1OCO3)C(=O)N(CCN1CCCCC1)C2 | 3.46 | 90 | 91.1 | – | – | – | – | – | – | – |
| COc1cc2c(c3c1OCO3)-c1c(cc(OC)c3c1OCO3)C(=O)N(CCN1CCN(Cc3ccccc3)CC1)C2 | 14.11 | 49.2 | 56.3 | 7.5 | inactive | 33.9 | Dose-dependent effect | 19.9 | Dose-dependent effect | Dose-dependent effect |
| CCN(CC)CCN1Cc2cc(OC)c3c(c2-c2c(cc(OC)c4c2OCO4)C1=O)OCO3 | 2.57 | 62.4 | 94.8 | – | – | – | – | – | – | – |

— ChEMBL document CHEMBL2046297, “Synthesis and evaluation of substituted dibenzo[c,e]azepine-5-ones as P-glycoprotein-mediated multidrug resistance reversal agents” (Bioorg Med Chem Lett, 2012)
